Compound activity: PubChem, Johns Hopkins Ion Channel Center
In the library only some 2.3% were active in any assay of this set; here they are far more common.
TRPC6 inhibitor = inhibitors of mouse TRPC6 channel; Q61143; HEK293-TRPC6, membrane potential dye, ACh-evoked depolarization; stronger effect = lower value; B-score at 10 µM; actives 1.1% (n = 310,000); AID 2553;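 active = B-score under library mean minus 3 SD, initial fluorescence not abnormally high, positive integrated signal ratio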;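 note: B-score derived from integrated fluorescence ratio over the kinetic read; more negative B-score means stronger inhibition of depolarization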
TRPC6 activator = mouse TRPC6 channel activation. AID 2550. actives 0.13% (n = 310,000). HEK293-TRPC6 membrane potential dye fluorescence; stronger effect = higher value. B-score at 10 µM;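 active = B-score of the integrated fluorescence ratio above library mean plus 3 SD, and starting fluorescence ratio within library mean plus 5 SD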;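 note: higher score means more depolarization so channel activation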
TRPC4 PAM = allosterically enhances the mouse TRPC4 cation channel. actives 0.42% (n = 310,000). HEK293 TRPC4beta/mu-opioid, DAMGO EC20, Fluo-4 Ca2+ flux; stronger effect = higher value. Q9QUQ5. B-score at 10 µM. AID 2227;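 active = B-score of calcium response area above 5 SD of library B-scores, with initial fluorescence ratio within 5 SD of library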
Target sequence (Q9QUQ5 whole entry, looked up): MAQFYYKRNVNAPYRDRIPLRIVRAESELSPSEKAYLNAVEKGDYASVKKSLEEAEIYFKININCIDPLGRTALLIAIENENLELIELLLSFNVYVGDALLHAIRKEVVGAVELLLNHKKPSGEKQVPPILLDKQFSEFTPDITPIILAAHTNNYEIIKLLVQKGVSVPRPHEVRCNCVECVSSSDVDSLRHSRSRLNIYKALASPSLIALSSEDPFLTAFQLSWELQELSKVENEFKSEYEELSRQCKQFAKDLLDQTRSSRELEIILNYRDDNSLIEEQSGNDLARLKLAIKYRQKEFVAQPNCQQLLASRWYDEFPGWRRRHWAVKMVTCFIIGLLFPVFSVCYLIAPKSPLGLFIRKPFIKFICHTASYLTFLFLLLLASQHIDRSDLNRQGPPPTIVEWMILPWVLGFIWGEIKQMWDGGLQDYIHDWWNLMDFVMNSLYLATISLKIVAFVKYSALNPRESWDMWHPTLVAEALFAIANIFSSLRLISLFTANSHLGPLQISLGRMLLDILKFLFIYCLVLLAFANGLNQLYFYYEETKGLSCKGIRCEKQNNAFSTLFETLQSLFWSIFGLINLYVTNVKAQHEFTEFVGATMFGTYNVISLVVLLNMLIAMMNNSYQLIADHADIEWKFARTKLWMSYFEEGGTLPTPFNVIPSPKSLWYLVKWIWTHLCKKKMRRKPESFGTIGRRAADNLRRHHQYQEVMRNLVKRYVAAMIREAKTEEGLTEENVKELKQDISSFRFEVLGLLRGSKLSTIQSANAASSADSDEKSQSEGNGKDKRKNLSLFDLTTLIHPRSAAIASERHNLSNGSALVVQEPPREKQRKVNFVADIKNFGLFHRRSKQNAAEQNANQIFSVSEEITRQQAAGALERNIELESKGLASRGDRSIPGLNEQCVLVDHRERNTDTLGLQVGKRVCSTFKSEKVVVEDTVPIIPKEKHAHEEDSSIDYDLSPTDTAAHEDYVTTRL
TRPC4 act = TRPC4 (mouse) channel activation; Q9QUQ5; HEK293 TRPC4beta/mu-opioid, Fluo4 calcium fluorescence; stronger effect = higher value; B-score at 10 µM; actives 0.49% (n = 310,000); AID 2237;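 active = B-score above 5 SD of library B-scores, and initial fluorescence ratio not above library mean plus 5 SD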;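 note: positive B-score marks a calcium rise read as TRPC4 activation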
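System – HEK293 cells stably co-expressing mouse TRPC4beta and mu-opioid receptor · Signal – Fluo4 calcium-sensitive dye fluorescence, kinetic, 1 Hz baseline · Benchmarks – buffer (low) and maximal DAMGO (high) · Read-out – B score of integrated fluorescence ratio per well · Incubation – dye loading 45 min room temperature, 110 s kinetic read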
TRPC4 inh = blocks the mouse TRPC4 cation channel | B-score at 10 µM | actives 0.39% (n = 300,000) | Q9QUQ5 | HEK293 TRPC4beta/mu-opioid, DAMGO-evoked Fluo4 calcium flux; stronger effect = lower value;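 active = B-score over 3 SD under the library average, no early fluorescence shift, positive overall ratio signal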
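Assay system: HEK293 cells with stable TRPC4beta plus mu-opioid receptor expression. Dosing: single dose. Measured by: Fluo4 Ca2+ flux fluorescence. Also added: DAMGO in two steps, submaximal then maximal. Read-out: B score from integrated Fluo4 fluorescence ratio.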
TRPC4 sel inh 2 = second selectivity test of TRPC6 inhibitors: effect on mouse TRPC4; inhibition, % at 10 µM; HEK293 TRPC4/MOR, membrane potential dye fluorescence; channel activated by saturating DAMGO dose; actives 42% (n = 920); shares compounds with TRPC6 inhibitor;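 active = compounds whose fluorescence signal differed from control wells by over 3 SD, either direction, in both duplicate plates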
TRPC4 spec = selectivity of TRPC6 inhibitors: effect on mouse TRPC4. shares compounds with TRPC6 inhibitor. HEK293 TRPC4/mu-opioid, membrane potential fluorescence. activity change, negative = inhibition, % at 10 µM. actives 61% (n = 920);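 active = rise or fall in signal beyond 3 SD of buffer-only wells in both replicate plates, either sign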;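 note: integrated kinetic ratio of fluorescence range over baseline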
HEK293 MPD ctr 2-1 = second check of TRPC6 inhibitor effects in parental HEK293 cells. AID 2779. shares compounds with TRPC6 inhibitor. parental HEK293 membrane potential dye fluorescence; maximal acetylcholine challenge after compound addition. actives 31% (n = 920). signal change vs control, % at 10 µM;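 active = membrane potential signal moving either way by over 3 SD of the maximum-effect control, in both duplicate plates, meaning non-specific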
HEK293 MPD ctr-1 = checks TRPC6 inhibitor effects in parental HEK293 cells; shares compounds with TRPC6 inhibitor; parental HEK293 membrane potential dye fluorescence; membrane potential signal change, % at 10 µM; actives 60% (n = 920); AID 2780;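 active = membrane potential signal shifting up or down by more than 3 SD of buffer-only wells, on both duplicate plates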
HEK293 MPD ctr-2 = parental HEK293 nonspecific activity of TRPC6 modulators | shares compounds with TRPC6 inhibitor | membrane potential dye fluorescence | membrane potential signal change, % at 10 µM | actives 51% (n = 2,400);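 active = membrane potential signal moves up or down beyond 5 SD from buffer-only wells, on both duplicate plates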
HEK293 MPD ctr 2-2 = parental HEK293 nonspecific activity of TRPC6 modulators, second screen; inhibition, % at 10 µM; actives 14% (n = 2,400); shares compounds with TRPC6 inhibitor; AID 488926; membrane potential dye fluorescence; after compound, maximal acetylcholine stimulation;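 active = membrane potential signal drops by more than 5 SD from the mean control signal, in both duplicate plates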
TRPC4 ctr mod = mouse TRPC4 off-target activity of TRPC6 modulators | shares compounds with TRPC6 inhibitor | HEK293 TRPC4/mu-opioid, membrane potential fluorescence | percent change from control (negative = decrease, positive = increase), % at 10 µM | actives 69% (n = 2,400) | AID 488927;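 active = membrane potential signal moved up or down beyond 5 SD of buffer control wells, in both duplicate plates, actives on both sides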
TRPC4 ctr inh 2 = second check of whether TRPC6 modulators also affect mouse TRPC4; shares compounds with TRPC6 inhibitor; HEK293 TRPC4/mu-opioid, membrane potential dye fluorescence; stimulated with maximal-effect DAMGO; inhibition, % at 10 µM; actives 55% (n = 2,400); AID 488928;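 active = drop in membrane potential signal beyond 5 SD of the control wells in both duplicate plates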;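 note: TRPC4 counter screen for TRPC6 hits run under conditions tuned for TRPC6 not TRPC4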
TRPC6 block conf = confirmation of mouse TRPC6 inhibitors. shares compounds with TRPC6 inhibitor. HEK293-TRPC6, membrane potential dye, ACh-evoked depolarization. inhibition, % at 10 µM. actives 43% (n = 3,300);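 active = fluorescence ratio falls more than 5 SD below the full-stimulation control mean, in both duplicate runs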;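 note: integrated fluorescence ratio of peak minus minimum over baseline after agonist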
TRPC6 act confirm = confirmation of mouse TRPC6 activators; AID 488961; HEK293-TRPC6 membrane potential dye fluorescence, FDSS; shares compounds with TRPC6 inhibitor; activation, % at 10 µM; actives 11% (n = 2,800);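 active = ratio signal rise beyond 5 SD above unstimulated control wells' mean, seen in both duplicate runs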
Of the large screens only hits and unclear results are named; the others gave an inactive call (follow-up assays come after a bar, where shown).

CN(C)CCN(C(=O)C1=COCCO1)c1nc2ccc(F)cc2s1	TRPC6 inhibitor -7 | HEK293 MPD ctr-2 -139% | HEK293 MPD ctr 2-2 inactive | TRPC4 ctr mod -30% | TRPC4 ctr inh 2 40% | TRPC6 block conf inactive | TRPC6 act confirm inactive
COC(=O)c1ccccc1OCC(=O)NC1CCCCC1	TRPC6 inhibitor -5.3 | HEK293 MPD ctr-2 inactive | HEK293 MPD ctr 2-2 inactive | TRPC4 ctr mod 8.0% | TRPC4 ctr inh 2 inactive | TRPC6 block conf inactive
O=[N+]([O-])c1ccccc1S(=O)(=O)Nc1ccn(Cc2c(F)cccc2Cl)n1	none
N=c1c2c(n(Cc3ccc(F)cc3)c3c1CCC3)CCC2	TRPC6 inhibitor -5.8 | HEK293 MPD ctr-2 -192% | HEK293 MPD ctr 2-2 inactive | TRPC4 ctr mod -32% | TRPC4 ctr inh 2 62% | TRPC6 block conf inactive | TRPC6 act confirm inactive
CCN(CC)CCSc1nc2ccccc2c(=S)n1-c1ccccc1	TRPC6 inhibitor -7.3 | TRPC4 sel inh 2 33% | TRPC4 spec 3.5% | HEK293 MPD ctr 2-1 238% | HEK293 MPD ctr-1 7.1% | TRPC6 block conf inactive | TRPC6 act confirm inactive
Cc1cc(Cl)ccc1C(=O)C1CCCN(C(=O)c2cnsn2)C1 (centres undefined)	TRPC6 inhibitor -6.7 | TRPC4 sel inh 2 inactive | TRPC4 spec 26% | HEK293 MPD ctr 2-1 inactive | HEK293 MPD ctr-1 18% | TRPC6 block conf inactive
O=C(CC(c1ccccc1O)N1CCCCC1)N1CCCCC1 (centres undefined)	TRPC6 inhibitor -9.7 | TRPC4 sel inh 2 inactive | TRPC4 spec 3.6% | HEK293 MPD ctr 2-1 inactive | HEK293 MPD ctr-1 4.8% | TRPC6 block conf 63%
O=Cc1cn(-c2ccccc2)nc1-c1ccccc1	none
COCCCNC(=S)N1CCCN(c2nc3cc(C)c(C)cc3cc2C#N)CC1	TRPC6 inhibitor -5.2 | HEK293 MPD ctr-2 inactive | HEK293 MPD ctr 2-2 inactive | TRPC4 ctr mod inactive | TRPC4 ctr inh 2 inactive | TRPC6 block conf 60%
Cc1ccc(C2N(c3ccccc3)C(=S)N3CCCN23)cc1 (centres undefined)	TRPC6 inhibitor -7.5 | TRPC4 sel inh 2 inactive | TRPC4 spec inactive | HEK293 MPD ctr 2-1 inactive | HEK293 MPD ctr-1 inactive | TRPC6 block conf 70% | TRPC6 act confirm inactive
CCN(CC)CC(=O)Nc1cccc2c1C(=O)c1ccccc1C2=O	none
COc1ccc(Cl)cc1NC(=O)CN(C)C(=O)Cn1cnc2c1c(=O)n(C)c(=O)n2C	none
COc1ccc(NC(=S)N2CCCN(Cc3cccc(Cl)c3)C2)cc1	none
Cc1cc(NC(=O)COC(=O)[C@@H](NS(=O)(=O)c2ccc(Br)cc2)C(C)C)no1	none
CCOCCCNC(=S)N1CCCN(c2nc3cc(C)c(C)cc3cc2C#N)CC1	none
CCCCC[n+]1cccc2c3ccccc3ccc21	TRPC6 inhibitor -9.2 | HEK293 MPD ctr-2 -238% | HEK293 MPD ctr 2-2 inactive | TRPC4 ctr mod -39% | TRPC4 ctr inh 2 66% | TRPC6 block conf 58% | TRPC6 act confirm inactive
Cn1c(CCN2CCCCC2)nc2cc([N+](=O)[O-])ccc21	TRPC6 inhibitor -5.79 | HEK293 MPD ctr-2 -200.5% | HEK293 MPD ctr 2-2 inactive | TRPC4 ctr mod -32.0% | TRPC4 ctr inh 2 38.0% | TRPC6 block conf inactive | TRPC6 act confirm inactive
O=C1NC(=O)/C(=C\c2ccc(O)cc2O)S1	none
O=C(CN1CCCCC1)Nc1ccc(N2CCCCCC2)cc1	TRPC6 inhibitor -6.6 | HEK293 MPD ctr-2 inactive | HEK293 MPD ctr 2-2 inactive | TRPC4 ctr mod inactive | TRPC4 ctr inh 2 36% | TRPC6 block conf 54% | TRPC6 act confirm inactive
CCN(CC)S(=O)(=O)c1ccc(NN=C2CCN(C)CC2)c([N+](=O)[O-])c1	TRPC6 inhibitor -7.2 | HEK293 MPD ctr-2 -83% | HEK293 MPD ctr 2-2 inactive | TRPC4 ctr mod -20% | TRPC4 ctr inh 2 39% | TRPC6 block conf inactive | TRPC6 act confirm inactive
Cc1ccc(C(C(=O)NC2CCCCC2)N(Cc2ccco2)C(=O)Cn2cnc3ccccc32)cc1 (centres undefined)	TRPC6 activator 17 | HEK293 MPD ctr-2 inactive | HEK293 MPD ctr 2-2 inactive | TRPC4 ctr mod 122% | TRPC4 ctr inh 2 inactive | TRPC6 block conf inactive | TRPC6 act confirm 30%
O=C(/C(N=Nc1cccc([N+](=O)[O-])c1)=C(/O)c1ccc(Br)cc1)C(F)(F)F	TRPC6 inhibitor -8.2 | TRPC4 sel inh 2 75% | TRPC4 spec 8.5% | HEK293 MPD ctr 2-1 inactive | HEK293 MPD ctr-1 5.2% | TRPC6 block conf 81% | TRPC6 act confirm inactive
CC/C(=C/c1sc2ccccc2[n+]1CC)SC	none
N=c1c2ccccc2nc2n1CCCCCCCCCCC2	TRPC6 inhibitor -7.61 | TRPC4 sel inh 2 50.0% | TRPC4 spec 17.1% | HEK293 MPD ctr 2-1 253.5% | HEK293 MPD ctr-1 18.3% | TRPC6 block conf inactive
Cc1cccc(C)c1NC(=S)NCCc1ccccn1	none
CN(Cc1ccccc1)C(=O)C1CCN(S(=O)(=O)c2cccc3nonc23)CC1	none
Cc1ccc(S(=O)(=O)c2c(O)c3ccc(C(=O)O)cc3[nH]c2=O)cc1	none
